In ChEMBL document CHEMBL1134248, “1,4-Benzodiazepine peripheral cholecystokinin (CCK-A) receptor agonists” (2001):

Experiments:
Cavia porcellus [1] = species on record: Cavia porcellus; test: In vitro functional efficacy determined by maximal contraction of isolated guinea pig gallbladder at 1 uM concentration of compound relative to CCK-8 at 1 uM
How it was run: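 Isolated guinea pig gallbladder exposed to test ligand for 30 min at 37 °C. Maximal contraction at a single compound concentration is expressed relative to the CCK-8 contraction, set at 100%. Selective CCK-A antagonist MK-329 was used to check reversal of agonist responses.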

Rattus norvegicus [2] = test: In vivo anoretic efficacy in the rat conditioned feeder assay measured as dose that produced half maximal response; format: functional
How it was run: (§1)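 Fasted rats in a conditioned-feeder model, dosed intraperitoneally; food intake measured at 30 min versus control animals. %Max is the percentage reduction in intake at 10 µmol/kg (CCK-8 at 0.5 µmol/kg). ED50 is the dose producing 50% of the maximal response seen at 10 µmol/kg.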

Cavia porcellus [3] = species on record: Cavia porcellus; test: Concentration at which 50% of the maximal contraction was observed for % CCK; format: functional
How it was run: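 Isolated guinea pig gallbladder strips incubated with test ligand 30 min at 37 °C; contraction read as efficacy relative to CCK-8 (1 µM) = 100%. Single-concentration efficacy taken at 30 µM. Full dose–response curves run for ligands giving >40% of the CCK-8 response; ED50 is the concentration giving 50% of maximal contraction. Agonism checked for reversal by CCK-A antagonist MK-329.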

Rattus norvegicus [4] = test: Percentage maximal response in rats at 10 umol/kg administered intraperitoneally; format: functional; how it was run: as §1

Row | Structure (SMILES) | inhibition at 1 µM (Cavia porcellus [1]) | ED50 (Rattus norvegicus [2]) | ED50 (Cavia porcellus [3]) | Max (Rattus norvegicus [4])
1 | COc1ccc(N(C(=O)CN2C(=O)C(Cc3n[nH]c4ccccc34)N=C(c3ccccc3)c3ccccc32)C(C)C)cc1 (configuration not stated) | 27% | – | – | –
2 | COc1ccc(N(C(=O)CN2C(=O)C(NC(=O)Nc3cccc(C(=O)O)c3)[N+]([O-])=C(C3CCCCC3)c3ccccc32)C(C)C)cc1 (configuration not stated) | – | 80 nmol/kg | 3 nM | 69%
3 | COc1ccc(N(C(=O)CN2C(=O)C(NC(=O)Nc3ccccc3)[N+]([O-])=C(C)c3ccccc32)C(C)C)cc1 (configuration not stated) | – | – | 202 nM | –
4 | COc1ccc(N(C(=O)CN2C(=O)C(NC(=O)Nc3ccccc3)[N+]([O-])=C(C3CCCCC3)c3ccccc32)C(C)C)cc1 (configuration not stated) | – | 25 nmol/kg | 342 nM | 75%
5 | COc1ccc(N(C(=O)CN2C(=O)C(CC(=O)Nc3ccccc3)N=C(c3ccccc3)c3ccccc32)C(C)C)cc1 (configuration not stated) | – | – | 1100 nM | –
6 | COc1ccc(N(C(=O)CN2C(=O)C(NC(=O)Nc3ccccc3)N=C(C)c3ccccc32)C(C)C)cc1 (configuration not stated) | – | – | 296 nM | –
7 | CC(C)N(C(=O)CN1C(=O)C(Cc2c[nH]c3ccccc23)N=C(c2ccccc2)c2ccccc21)c1ccccc1 (configuration not stated) | – | – | 41 nM | –
8 | COc1ccc(N(C(=O)CN2C(=O)C(NC(=O)c3cc4ccccc4[nH]3)[N+]([O-])=C(C3CCCCC3)c3ccccc32)C(C)C)cc1 (configuration not stated) | – | – | 131 nM | –
9 | COc1ccc(N(C(=O)CN2C(=O)C(NC(=O)Nc3ccccc3)N=C(C3CCCCC3)c3ccccc32)C(C)C)cc1 (configuration not stated) | – | – | 233 nM | –
10 | COc1ccc(N(C(=O)CN2C(=O)C(Cc3n[nH]c4ccccc34)[N+]([O-])=C(c3ccccc3)c3ccccc32)C(C)C)cc1 (configuration not stated) | – | 150 nmol/kg | 13 nM | 79%
11 | COc1ccc(N(C(=O)CN2C(=O)C(NC(=O)Nc3cccc(C(=O)O)c3)N=C(c3ccccc3)c3ccccc32)C(C)C)cc1 (configuration not stated) | 27% | – | – | –
